Data published in ChEMBL document CHEMBL1121998, “Synthesis and hypoglycemic activity of phenylalkyloxiranecarboxylic acid derivatives” (J Med Chem, 1982).
Activity calls are given as the source filed them. The rule behind the calls is not given here.

Experiments:
[1] = Compound was tested for its lethality in mice when administered perorally; format: ADME, organism-based; conditions: mouse, in vivo, po
Method in brief: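 Groups of five female NMR mice (22-26 g), water ad libitum, food reduced to 50 g/kg body weight 18 h before dosing; single oral administration.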

Rattus norvegicus [2] = assay: Ability to decrease blood glucose levels in fasted rats at the dose of 0.6 mmol/kg was determined; format: functional
Method in brief: (§1)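 Male Sprague–Dawley SIV-50 or Mus Rattus rats (160–200 g), 6–12 per group, fasted overnight. Oral tube dosing as neutral aqueous solution or 1:1 Cremophor EL/water emulsion, 10 mL/kg. Retro-orbital blood taken before and at 2, 4 and 6 h; glucose measured enzymatically (HK/G6PDH). Change expressed relative to controls; two-sided Student's t test.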

Rattus norvegicus [3] = species on record: Rattus norvegicus; assay: Effective dose at which 50% of the rats show at least a 25% decrease of blood glucose levels compared to controls; format: functional
Method in brief: (§2)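 Overnight-fasted male rats (Sprague–Dawley SIV-50 or Mus Rattus, 160–200 g), 6–12 per group, dosed orally at 10 mL/kg as neutral aqueous solution or 1:1 Cremophor EL/water emulsion. Retro-orbital blood glucose by HK/G6PDH before and 2, 4, 6 h post-dose. ED50 (25%) = dose at which 50% of rats show ≥25% fall versus controls. Derived by linear or log-linear regression over at least four doses.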

[4] = Tested for its effect on hepatic epoxide hydrolase; No significant inhibition up to 1e-3 mol/L
Rattus norvegicus [5] = assay: Ability to decrease blood glucose levels in fasted rats at the dose of 0.6 mmol/kg was determined; No effect; format: functional, organism-based; method in brief: as §1
Rattus norvegicus [6] = species on record: Rattus norvegicus; assay: Effective dose at which 50% of the rats show at least a 25% decrease of blood glucose levels compared to controls; Not feasible; format: functional, organism-based; method in brief: as §2
Rattus norvegicus [7] = species on record: Rattus norvegicus; assay: Effective dose at which 50% of the rats show at least a 25% decrease of blood glucose levels compared to controls; Reverse effect at higher dose

| SMILES | Decrease (Rattus norvegicus [2]) | ED50 (Rattus norvegicus [3]) | Effect [4] | Decrease (Rattus norvegicus [5]) | further results |
| --- | --- | --- | --- | --- | --- |
| CCOC(=O)C1(CCCc2ccc(Cl)c(Cl)c2)CO1 (stereo not given) | <29% | 330 µmol/kg | No significant inhibition up to 1e-3 mol/L | – | LD50 [1]: 2870 µmol/kg |
| CCNC(=O)C1(CCCc2ccccc2)CO1 (stereo not given) | – | – | – | inactive | – |
| O=C([O-])C1(CCCc2cccc(C(F)(F)F)c2)CO1.[Na+] (stereo not given) | <77% | 80 µmol/kg | No significant inhibition up to 1e-3 mol/L | – | – |
| CCOC(=O)C1(CCCc2ccccc2)CO1 (stereo not given) | <19% | 1170 µmol/kg | No significant inhibition up to 1e-3 mol/L | – | – |
| CCOC(=O)C1(CCCc2ccc(OC)cc2)CO1 (stereo not given) | – | – | – | inactive | – |
| CCN(CC)C(=O)C1(CCCc2ccccc2)CO1 (stereo not given) | – | – | – | inactive | – |
| CCOC(=O)C1(CCc2ccccc2)CO1 (stereo not given) | – | – | No significant inhibition up to 1e-3 mol/L | inactive | – |
| CCOC(=O)C1(CCCCCc2ccc(Cl)cc2)CO1 (stereo not given) | 80% | 20 µmol/kg | No significant inhibition up to 1e-3 mol/L | – | LD50 [1]: 930 µmol/kg |
| CCOC(=O)C1(CCCc2ccccc2)OC1(C)C (stereo not given) | – | – | – | inactive | – |
| CCOC(=O)C1(Cc2ccccc2)CO1 (stereo not given) | – | – | No significant inhibition up to 1e-3 mol/L | inactive | – |
| CCOC(=O)C1(CCCCCCCCc2ccccc2)CO1 (stereo not given) | – | – | – | inactive | – |
| NC(=O)C1(CCCc2ccccc2)CO1 (stereo not given) | – | – | – | inactive | – |
| CCOC(=O)C1(CCCc2ccc(Cl)cc2)OC12CCCCC2 (stereo not given) | – | – | – | inactive | – |
| CCOC(=O)C1(CCCc2ccc(C)cc2)CO1 (stereo not given) | <27% | – | No significant inhibition up to 1e-3 mol/L | – | – |
| CCOC(=O)C1OC1CCc1ccccc1 (stereo not given) | – | – | – | inactive | – |
| O=C([O-])C1(CCCc2ccc(Cl)cc2)CO1.[Na+] (stereo not given) | <68% | 180 µmol/kg | – | – | – |
| O=C([O-])C1(CCCCCc2ccccc2)CO1.[Na+] (stereo not given) | <29% | – | No significant inhibition up to 1e-3 mol/L | – | LD50 [1]: 1060 µmol/kg; ED50 (Rattus norvegicus [6]): inactive |

| SMILES | Decrease (Rattus norvegicus [2]) | ED50 (Rattus norvegicus [3]) | Effect [4] | Decrease (Rattus norvegicus [5]) | further results |
| --- | --- | --- | --- | --- | --- |
| CCOC(=O)C1(CCCc2ccc(C(C)(C)C)cc2)CO1 (stereo not given) | – | – | – | inactive | – |
| O=C([O-])C1(CCCCCc2ccc(Cl)cc2)CO1.[Na+] (stereo not given) | 80% | 30 µmol/kg | No significant inhibition up to 1e-3 mol/L | – | LD50 [1]: 1640 µmol/kg |
| CCOC(=O)C1(CCCc2cc(Cl)ccc2OC)CO1 (stereo not given) | – | – | – | inactive | – |
| CCOC(=O)C1(CCCc2ccccc2Cl)CO1 (stereo not given) | <11% | – | – | – | – |
| CCOC(=O)C1(CCCc2cccc(Cl)c2)CO1 (stereo not given) | <26% | 680 µmol/kg | – | – | – |
| CCOC(=O)C1(CCCCCCc2ccccc2)CO1 (stereo not given) | 24% | – | – | – | ED50 (Rattus norvegicus [6]): inactive |
| CCOC(=O)C1(CCCc2ccc(F)cc2)CO1 (stereo not given) | <37% | – | – | – | LD50 [1]: 3960 µmol/kg |
| CCOC(=O)C1(CCCCCCCc2ccccc2)CO1 (stereo not given) | 18% | – | – | – | ED50 (Rattus norvegicus [6]): inactive |
| CCOC(=O)C1(CCCc2ccccc2)OC12CCCCC2 (stereo not given) | – | – | – | inactive | – |
| CCOC(=O)C1(CCCCCc2ccccc2)CO1 (stereo not given) | <18% | – | No significant inhibition up to 1e-3 mol/L | – | LD50 [1]: 880 µmol/kg; ED50 (Rattus norvegicus [7]): 80 µmol/kg |
| CCOC(=O)C1(CCCc2ccc(Cl)cc2)CO1 (stereo not given) | <30% | 200 µmol/kg | No significant inhibition up to 1e-3 mol/L | – | LD50 [1]: 2720 µmol/kg |
| CCOC(=O)C1(CCCc2cccc(C(F)(F)F)c2)CO1 (stereo not given) | <47% | 170 µmol/kg | No significant inhibition up to 1e-3 mol/L | – | LD50 [1]: 860 µmol/kg |
| CCOC(=O)C1(CCCCCCCc2ccc(Cl)cc2)CO1 (stereo not given) | <49% | 270 µmol/kg | – | – | LD50 [1]: 950 µmol/kg |
| CCOC(=O)C1(CCCc2ccc(Cl)cc2)OC1(C)C (stereo not given) | 10% | – | – | – | – |
| CCOC(=O)C1(CCCCc2ccccc2)CO1 (stereo not given) | <44% | 600 µmol/kg | No significant inhibition up to 1e-3 mol/L | – | – |
| COC(=O)C1OC1CCCc1ccccc1 (stereo not given) | – | – | – | inactive | – |
